Source: ChEMBL document CHEMBL2331187, “Efficient synthesis of 3H,3'H-spiro[benzofuran-2,1'-isobenzofuran]-3,3'-dione as novel skeletons specifically for influenza virus type B inhibition” (Eur J Med Chem, 2013)

Tests used:
Human alphaherpesvirus 2 = experiment: Antiviral activity against Herpes simplex virus 2 MS infected in Vero cells assessed as inhibition of virus-induced cytopathogenicity by MTT assay; type: functional, organism-based; conditions: Human alphaherpesvirus 2, MS
Procedure, shortened: (§1)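 MTT-based CPE assay in Vero cells with HSV-1 strain F or HSV-2 strain MS. CC50 is the concentration that reduces viability of uninfected Vero cells by 50%. EC50 is the concentration that improves viability of HSV-infected cells by 50%.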

Influenza B virus [1] = experiment: Antiviral activity against Influenza B virus (B/Panama/45/1990) infected in MDCK cells assessed as inhibition of virus-induced cytopathogenicity at 1 hr post-infection measured after 3 days by fluorescein-diacetate based fluorimetric analysis; type: functional, cell-based; conditions: B/Panama/45/1990, MDCK
Procedure, shortened: (§2)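 Confluent MDCK monolayers were mock-infected or infected with about 50-100 PFU of influenza virus per well. At read-out the medium was removed and cells were stained with fluorescein diacetate in PBS for 20 min at 35 °C. Fluorescence was read at ex 485/em 538 nm. CC50 and EC50 were derived from the fluorescence, and the selectivity index was taken as CC50/EC50.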

[2] = Selectivity ratio of CC50 for MDCK cells to EC50 for Influenza B virus (B/Lee/40); type: ADME, cell-based; conditions: dog, read-out: Ratio CC50/EC50; procedure, shortened: as §2
Influenza A virus = experiment: Antiviral activity against Influenza A virus (A/Taiwan/1/1986(H1N1)) infected in MDCK cells assessed as inhibition of virus-induced cytopathogenicity at 1 hr post-infection measured after 3 days by fluorescein-diacetate based fluorimetric analysis; type: functional, organism-based; procedure, shortened: as §2
[3] = test system: Human immunodeficiency virus 1; experiment: Antiviral activity against Human immunodeficiency virus 1 3B infected in MT4 cells assessed as inhibition of virus-induced cytopathogenicity by MTT assay; type: functional, organism-based
Procedure, shortened: (§3)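 MTT-based CPE assay in MT4 cells. CC50 is the concentration that reduces viability of uninfected MT4 cells by 50%. EC50 is the concentration that improves viability of HIV-infected cells by 50%.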

Human alphaherpesvirus 1 = experiment: Antiviral activity against Herpes simplex virus 1 F infected in Vero cells assessed as inhibition of virus-induced cytopathogenicity by MTT assay; type: functional, organism-based; conditions: Human alphaherpesvirus 1, strain F; procedure, shortened: as §1
[4] = Selectivity ratio of CC50 for MDCK cells to EC50 for Influenza B virus (B/Taiwan/2/62); type: ADME, cell-based; conditions: dog, read-out: Ratio CC50/EC50; procedure, shortened: as §2
Influenza B virus [5] = experiment: Antiviral activity against Influenza B virus (B/Brisbane/60/2008) infected in MDCK cells assessed as inhibition of virus-induced cytopathogenicity at 1 hr post-infection measured after 3 days by fluorescein-diacetate based fluorimetric analysis; type: functional, cell-based; conditions: B/Brisbane/60/2008, MDCK; procedure, shortened: as §2
Influenza B virus [6] = experiment: Antiviral activity against Influenza B virus (B/Taiwan/2/62) infected in MDCK cells assessed as inhibition of virus-induced cytopathogenicity at 1 hr post-infection measured after 3 days by fluorescein-diacetate based fluorimetric analysis; type: functional, organism-based; procedure, shortened: as §2
[7] = Selectivity ratio of CC50 for MDCK cells to EC50 for Influenza B virus (B/Panama/45/1990); type: ADME, cell-based; conditions: dog, read-out: Ratio CC50/EC50; procedure, shortened: as §2
[8] = test system: Human immunodeficiency virus 2; experiment: Antiviral activity against Human immunodeficiency virus 2 ROD infected in MT4 cells assessed as inhibition of virus-induced cytopathogenicity by MTT assay; type: functional, organism-based; conditions: Human immunodeficiency virus 2, ISOLATE ROD; procedure, shortened: as §3
[9] = Cytotoxicity against human MT4 cells by MTT assay; type: cell-based; procedure, shortened: as §3
Influenza B virus [10] = experiment: Antiviral activity against Influenza B virus (B/Lee/40) infected in MDCK cells assessed as inhibition of virus-induced cytopathogenicity at 1 hr post-infection measured after 3 days by fluorescein-diacetate based fluorimetric analysis; type: functional, organism-based; conditions: B/Lee/1940, MDCK; procedure, shortened: as §2
[11] = Cytotoxicity against MDCK cells after 3 days by fluorescein diacetate-based fluorimetric analysis; type: cell-based, Canis lupus familiaris; conditions: dog; procedure, shortened: as §2
[12] = Cytotoxicity against african green monkey Vero cells by MTT assay; type: cell-based; conditions: chlorocebus sabaeus; procedure, shortened: as §1
[13] = Selectivity ratio of CC50 for MDCK cells to EC50 for Influenza B virus (B/Brisbane/60/2008); type: ADME, cell-based; conditions: dog, read-out: Ratio CC50/EC50; procedure, shortened: as §2
MDCK = experiment: Cytotoxicity against MDCK cells assessed as cell death at 500 uM after 3 days by fluorescein diacetate-based fluorimetric analysis; design: species or system Canis lupus familiaris; conditions: dog, 72 h

Structure (SMILES) | EC50 (Influenza B virus [1]) | EC50 (Influenza A virus) | EC50 (Influenza B virus [5]) | EC50 (Influenza B virus [6]) | EC50 (Influenza B virus [10]) | CC50 at 72 h [11] | other results
Cc1cc2c(cc1C)C(=O)C1(OC(=O)c3ccccc31)O2 (stereo not drawn) | 3 µM | 23.4 µM | 4.8 µM | 3.6 µM | 16.1 µM | > 500 µM | EC50 (Human alphaherpesvirus 2): > 312 µM; selectivity ratio [2]: 30; EC50 [3]: > 158 µM; EC50 (Human alphaherpesvirus 1): > 312 µM; selectivity ratio [4]: 30; selectivity ratio [7]: > 15; EC50 [8]: > 158 µM; CC50 [9]: 158 µM; CC50 [12]: 312 µM; selectivity ratio [13]: 30
O=C1OC2(Oc3ccccc3C2=O)c2ccccc21 (stereo not drawn) | 88.1 µM | > 500 µM | – | – | – | > 500 µM | selectivity ratio [7]: 20
CC(C)c1ccc2c(c1)OC1(OC(=O)c3ccccc31)C2=O (stereo not drawn) | 44.9 µM | 148 µM | – | – | – | 314 µM | –
O=C1OC2(Oc3c(ccc4ccccc34)C2=O)c2ccccc21 (stereo not drawn) | < 6.2 µM | < 6.2 µM | – | – | – | 40.4 µM | –
O=C1OC2(Oc3cc4ccccc4cc3C2=O)c2ccccc21 (stereo not drawn) | 96.1 µM | 206 µM | 132 µM | 39.4 µM | 159 µM | > 500 µM | –
O=C1OC2(Oc3cc(-c4ccccc4)ccc3C2=O)c2ccccc21 (stereo not drawn) | < 6.2 µM | 7.6 µM | – | – | – | 36.3 µM | selectivity ratio [7]: < 5
O=C1OC2(Oc3cc(Cl)ccc3C2=O)c2ccccc21 (stereo not drawn) | > 500 µM | > 500 µM | – | – | – | > 500 µM | –
CCOC(=O)c1ccc2c(c1)C(=O)C1(OC(=O)c3ccccc31)O2 (stereo not drawn) | > 500 µM | > 500 µM | – | – | – | > 500 µM | –
O=C1OC2(Oc3cc(F)ccc3C2=O)c2ccccc21 (stereo not drawn) | 8.2 µM | 100 µM | – | – | – | > 500 µM | selectivity ratio [7]: > 15; Activity (MDCK): > 20%
O=C1OC2(Oc3c(Cl)ccc(Cl)c3C2=O)c2ccccc21 (stereo not drawn) | 18.4 µM | 25.5 µM | – | – | – | 86 µM | –
Cc1cc2c(cc1C)C1(OC2=O)Oc2cc(C(C)C)ccc2C1=O (stereo not drawn) | > 500 µM | 321 µM | – | – | – | > 500 µM | –
COc1cc2c(cc1OC)C1(OC2=O)Oc2cc(C(C)C)ccc2C1=O (stereo not drawn) | 33.3 µM | > 500 µM | – | – | – | > 500 µM | selectivity ratio [7]: > 15; Activity (MDCK): 47%
Nc1ccc2c(c1)OC1(OC(=O)c3ccccc31)C2=O (stereo not drawn) | 27.4 µM | 49 µM | – | – | – | 305 µM | –
COc1ccc2c(c1)OC1(OC(=O)c3ccccc31)C2=O (stereo not drawn) | > 500 µM | > 500 µM | – | – | – | > 500 µM | –
Cc1cccc2c1OC1(OC(=O)c3ccccc31)C2=O (stereo not drawn) | 24.7 µM | 83.2 µM | 104 µM | 53 µM | 199 µM | > 500 µM | –
Cc1ccc2c(c1)OC1(OC(=O)c3ccccc31)C2=O (stereo not drawn) | 25.7 µM | 27.8 µM | 46.9 µM | 31.2 µM | 59.9 µM | 376 µM | –
Cc1ccc2c(c1)C(=O)C1(OC(=O)c3ccccc31)O2 (stereo not drawn) | 7.6 µM | 32.9 µM | 28 µM | 24.8 µM | 32.8 µM | 293 µM | –
O=C1OC2(Oc3c(cccc3-c3ccccc3)C2=O)c2ccccc21 (stereo not drawn) | 4.3 µM | 12.9 µM | 11.2 µM | 8.3 µM | 12.2 µM | 29.2 µM | selectivity ratio [7]: < 5

Structure (SMILES) | EC50 (Influenza B virus [1]) | EC50 (Influenza A virus) | EC50 (Influenza B virus [5]) | EC50 (Influenza B virus [6]) | EC50 (Influenza B virus [10]) | CC50 at 72 h [11] | other results
O=C1OC2(Oc3ccc(-c4ccccc4)cc3C2=O)c2ccccc21 (stereo not drawn) | 6.6 µM | > 30.3 µM | 12.1 µM | 10.8 µM | 14.1 µM | 30.3 µM | selectivity ratio [7]: < 5
O=C1OC2(Oc3c(Cl)cccc3C2=O)c2ccccc21 (stereo not drawn) | 21.7 µM | 174 µM | 96.3 µM | 61.4 µM | 227 µM | > 500 µM | –
O=C1OC2(Oc3ccc(Cl)cc3C2=O)c2ccccc21 (stereo not drawn) | 7.8 µM | 25.2 µM | 28.6 µM | 21.7 µM | 38.8 µM | 153 µM | –
CCc1ccc2c(c1)OC1(OC(=O)c3ccccc31)C2=O (stereo not drawn) | 11.2 µM | 34.6 µM | 32.2 µM | 12.1 µM | 34.4 µM | 103 µM | –
CCc1ccc2c(c1)C(=O)C1(OC(=O)c3ccccc31)O2 (stereo not drawn) | 7.5 µM | 28.1 µM | 25.4 µM | 9.3 µM | 31.2 µM | 112 µM | –
CCCc1ccc2c(c1)C(=O)C1(OC(=O)c3ccccc31)O2 (stereo not drawn) | 9.8 µM | 30.8 µM | 27.6 µM | 25 µM | 33.7 µM | 100 µM | –
Cc1ccc2c(c1C)OC1(OC(=O)c3ccccc31)C2=O (stereo not drawn) | 9.9 µM | 7.1 µM | 23.5 µM | 28.9 µM | 32 µM | 370 µM | –
Cc1cc(C)c2c(c1)OC1(OC(=O)c3ccccc31)C2=O (stereo not drawn) | > 500 µM | 11.4 µM | > 500 µM | > 500 µM | > 500 µM | > 500 µM | –
Cc1ccc(C)c2c1OC1(OC(=O)c3ccccc31)C2=O (stereo not drawn) | > 187 µM | > 187 µM | 42.7 µM | 66.6 µM | > 187 µM | 187 µM | –
O=C1OC2(Oc3cc4c(cc3C2=O)CCC4)c2ccccc21 (stereo not drawn) | 2.1 µM | 9.8 µM | 4.8 µM | 5.7 µM | 10.6 µM | 80.4 µM | –
Cc1cc2c(c(C)c1C)C(=O)C1(OC(=O)c3ccccc31)O2 (stereo not drawn) | 11 µM | > 500 µM | 103 µM | 23.2 µM | 254 µM | > 500 µM | –
COc1cccc2c1OC1(OC(=O)c3ccccc31)C2=O (stereo not drawn) | 23.6 µM | 126 µM | 81.1 µM | 42.3 µM | 58.2 µM | 253 µM | –
Nc1nc2c(ncn2COCCO)c(=O)[nH]1 [ACYCLOVIR] | – | – | – | – | – | – | EC50 (Human alphaherpesvirus 2): 58.6 µM; EC50 (Human alphaherpesvirus 1): 1.7 µM; CC50 [12]: > 50 µM
NC12CC3CC(CC(C3)C1)C2 [AMANTADINE] | > 100 µM | 0.6 µM | > 100 µM | > 100 µM | > 100 µM | > 100 µM | –
O=c1[nH]cnc2c1ncn2[C@H]1CC[C@@H](CO)O1 [DIDANOSINE] | – | – | – | – | – | – | EC50 [3]: 7.8 µM; EC50 [8]: 34.7 µM; CC50 [9]: > 500 µM
NC(=O)c1nc(F)cnc1O [FAVIPIRAVIR] | 1.94 µM | 6.95 µM | 1.32 µM | 2.84 µM | 1.93 µM | > 100 µM | –
Nc1ccn([C@H]2CC[C@@H](CO)O2)c(=O)n1 [ZALCITABINE] | – | – | – | – | – | – | EC50 [3]: 0.4 µM; EC50 [8]: 0.4 µM; CC50 [9]: 75.2 µM
